# Results pooled from the literature.
# Each line is one published result; the experiments were not run side by side.
# Target: Mitogen-activated protein kinase 13 (MAPK13, Homo sapiens, UniProt O15264)
SMILES,observed,action,method,tested at,endpoint,value
CCN(CC)c1ccc(C2=NNC(=O)CC2C)cc1[N+](=O)[O-] (stereo not drawn),enzyme activity,inhibitor,,10 µM,remaining activity,97%
CC1=C(C#N)[C@@H](c2ccc3[nH]nc(C)c3c2)C(C#N)=C(c2ccc(Cl)cc2)N1,cell-free assay,,competition with immobilised ligand,1 µM,remaining binding,100%
COc1cc(Nc2cnc(C#N)c(O[C@H](C)CN(C)C)n2)ncc1-c1cnn(C)c1,enzyme activity,inhibitor,radiometric,10 µM,remaining activity,73%
Cn1c2c(Cl)c(Cl)ccc2c2cn[nH]c(=O)c21,thermal stability,,DSF,10 µM,ΔTm,0 °C
Cc1ccc(NC(=O)c2ccc(C)c(C(F)(F)F)c2)cc1C#Cc1nn(C2CCC(O)CC2)c2ncnc(N)c12 (stereo not drawn),cell-free assay,,,10 µM,remaining signal,80%
FC(F)c1nc2ccccc2n1-c1nc(N2CCOCC2)nc(N2CCOCC2)n1,enzyme activity,inhibitor,,10 µM,remaining activity,107%
CC(C)(C)C(=O)c1sc(NC2CCCCC2)nc1N,enzyme activity,inhibitor,,10 µM,remaining activity,102%
N#CCCc1ccc2c(c1)-c1[nH]c3ccc([N+](=O)[O-])cc3c1CC(=O)N2,cell-free assay,,,0.5 µM,remaining signal,98.2%
CN1CCC2(CC1)NC(=O)c1c(c3ccc(Cl)c(Cl)c3n1C)C2C#N (racemic),thermal stability,,DSF,10 µM,ΔTm,0.4 °C
Nc1nc(NC2CCCCC2)sc1C(=O)c1ccccc1,enzyme activity,inhibitor,,10 µM,remaining activity,67%
CCCS(=O)(=O)Nc1ccc(F)c(C(=O)c2c[nH]c3ncc(-c4ccc(Cl)cc4)cc23)c1F,enzyme activity,inhibitor,,1 µM,inhibition,< 10%
O=C(Nc1ccc(Oc2ccc(F)cc2)cc1)N1CCc2ncccc2[C@H]1c1ccc(F)cc1,cell-free assay,,competition with immobilised ligand,1 µM,remaining binding,96%
COc1cc(/C=C/C(=O)CC(=O)/C=C/c2ccc(O)c(OC)c2)ccc1O,enzyme activity,inhibitor,,1 µM,activity vs control,105%
CC1(C)NC(=O)c2[nH]c3c(Cl)c(Cl)ccc3c2C1C#N (stereo not drawn),thermal stability,,DSF,10 µM,ΔTm,0.9 °C
CNC(=O)c1cc(Oc2ccc(NC(=O)Nc3ccc(Cl)c(C(F)(F)F)c3)cc2)ccn1,enzyme activity,inhibitor,,0.3 µM,inhibition,-6%
CNCc1ccccc1-c1csc([C@H](C)Nc2nc(C)nc3cc(OC)c(OC)cc23)c1,cell-free assay,,competition with immobilised ligand,1 µM,remaining binding,100%
Cn1c2c(c3ccc(Cl)c(Cl)c31)C(C#N)C(C)(C)NC2=O (stereo not drawn),thermal stability,,DSF,10 µM,ΔTm,1.4 °C
Cc1noc([C@H]2C[C@@H](c3ccc(C(F)(F)F)cc3)CN(C(=O)N3CCS(=O)(=O)C3)C2)n1,cell-free assay,,competition with immobilised ligand,1 µM,remaining binding,100%
Cc1ccc(Nc2nccc(N(C)c3ccc4c(C)n(C)nc4c3)n2)cc1S(N)(=O)=O,enzyme activity,inhibitor,,0.3 µM,inhibition,-11%
Cn1c2c(c3ccc(Cl)c(Cl)c31)C(C#N)C1(CCCC1)NC2=O (stereo not drawn),thermal stability,,DSF,10 µM,ΔTm,-0.1 °C
COc1cc2c(Nc3ccc(Br)cc3F)ncnc2cc1OCC1CCN(C)CC1,cell-free assay,,,0.5 µM,remaining signal,95.5%
CC(C)(C)c1nc(-c2cccc(NS(=O)(=O)c3c(F)cccc3F)c2F)c(-c2ccnc(N)n2)s1,enzyme activity,inhibitor,radiometric,1 µM,remaining activity,85%
CCC(=O)N[C@@H]1CC[C@H](C(=O)N(C)c2ccc(-c3nc4ccccc4o3)cc2)C1,cell-free assay,,competition with immobilised ligand,1 µM,remaining binding,100%
CNC(=O)c1cc2c(Oc3ccc(NC(=O)C4(C(=O)Nc5ccc(F)cc5)CC4)cc3)ccnc2cc1OC,enzyme activity,inhibitor,radiometric,1 µM,inhibition,83%
CN(c1ncccc1CNc1nc(Nc2ccc3c(c2)CC(=O)N3)ncc1C(F)(F)F)S(C)(=O)=O,enzyme activity,inhibitor,,1 µM,inhibition,42.1%
Cc1sc(C(=O)NC2COC2)cc1-n1cc(NC(=O)Nc2c(F)cccc2Cl)cn1,enzyme activity,inhibitor,,10 µM,remaining activity,89.2%
O=C(NCc1ncc(C(F)(F)F)cc1Cl)c1ccc2c(c1)C1(CCS(=O)(=O)CC1)[C@H](C1CC1)N2S(=O)(=O)c1ccc(F)cc1,cell-free assay,,competition with immobilised ligand,1 µM,remaining binding,99%
CCN1CCC2(CC1)NC(=O)c1c(c3ccc(Cl)c(Cl)c3n1C)C2C#N (racemic),thermal stability,,DSF,10 µM,ΔTm,0.6 °C
O=C(NS(=O)(=O)c1ccc(NCC2CCOCC2)c([N+](=O)[O-])c1)c1ccc(N2CCN(Cc3ccc(C(F)(F)F)cc3-c3ccc(Cl)cc3)CC2)cc1Oc1cnc2[nH]ccc2c1,cell-free assay,,competition with immobilised ligand,1 µM,remaining binding,99%
O=C1Nc2ccc(Cl)cc2C1=Cc1cc(Cl)c(O)c(Cl)c1,cell-free assay,,,0.5 µM,remaining signal,97.8%
CCCOc1ccc(OC)c(F)c1C(=O)c1ccc(C(=O)N[C@@H]2CNC[C@H]2NC(=O)c2ccc3[nH]ncc3c2)cc1,enzyme activity,inhibitor,,10 µM,remaining activity,93%
CCN(CC)CCNC(=O)c1c(C)[nH]c(/C=C2\C(=O)Nc3ccc(F)cc32)c1C,enzyme activity,inhibitor,,10 µM,inhibition,-5%
CN(C)C1CCN(CC#Cc2nn(C3CCCC3)c3nc(NCc4ccccc4)ncc23)C1 (stereo not drawn),enzyme activity,inhibitor,FRET,1 µM,inhibition,0%
Cn1c(=O)n(-c2ccc(C(C)(C)C#N)cc2)c2c3cc(-c4cnc5ccccc5c4)ccc3ncc21,enzyme activity,inhibitor,,10 µM,remaining activity,100%
CNC(=O)Nc1ccc2c(c1)[C@@]1(CC2)OC(=O)N(CC(=O)N(Cc2ccc(F)cc2)[C@@H](C)C(F)(F)F)C1=O,cell-free assay,,competition with immobilised ligand,1 µM,remaining binding,97%
COc1cc2ncnc(Nc3ccc(Oc4ccccc4)cc3C)c2cc1OC,enzyme activity,inhibitor,,1 µM,inhibition,1%
